Reference: publication PMC4607043 (International journal of biological macromolecules, 2015)

Tests used:
ATP synthase = conditions: cited from earlier work
[1] = test system: membrane bound F1Fo ATP synthase mutant βD380R; assay: Inhibition of ATPase activity, βD380R; assay type: biochemical, Escherichia coli; conditions: at maximal inhibition, preincubated 60 min at room temperature, pH 8.0
In short: (§1)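 Wild-type or mutant membrane-bound F1Fo was prepared by French press, washed, and taken up in 50 mM TrisSO4 pH 8.0, 2.5 mM MgSO4. It was preincubated with a range of test peptide concentrations for 60 min at room temperature, then assayed with 10 mM NaATP, 4 mM MgCl2, 50 mM TrisSO4 pH 8.5 for 5–10 min using 20–30 µg protein. Reactions were stopped with SDS (3.3% final) and Pi read at OD700 (Taussky–Shorr). Activity is relative to wild type without peptide, from duplicate tubes and two or more membrane preparations.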

[2] = test system: membrane bound F1Fo ATP synthase mutant βD386R; assay: Inhibition of ATPase activity, βD386R; assay type: biochemical, Escherichia coli; conditions: at maximal inhibition, preincubated 60 min at room temperature, pH 8.0
In short: as §1

[3] = test system: membrane bound F1Fo ATP synthase mutants βD380A/Q/R or βD386A/Q/R; assay: Inhibition of ATPase activity, single mutants as a group; assay type: biochemical, Escherichia coli; conditions: for inhibition of ATPase, single mutants (in words): single mutations with replacement of Asp to Ala, Gln, or Arg
In short: as §1

[4] = test system: membrane bound F1Fo ATP synthase double mutants βD380A/βD386A, βD380Q/βD386Q, or βD380R/βD386R; assay: Inhibition of ATPase activity, double mutants as a group; assay type: biochemical, Escherichia coli
In short: as §1

Wild-type (pBWU13.4/DK8) [5] = assay: Growth on succinate plates; assay type: cell-based, E. coli; conditions: 3 days, estimated by eye, means of four to six experiments
In short: (§2)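 E. coli DK8 carrying plasmid-borne ATP synthase genes (wild-type pBWU13.4; mutants made by site-directed mutagenesis and sequence-verified) were grown on plates with succinate as the non-fermentable carbon source, with or without test peptide. Growth was scored by eye after 3 days on a scale from ++++ (normal/heavy) to − (none). Values are means of four to six experiments.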

βY331W [6] = assay: Growth on succinate plates; assay type: cell-based, E. coli; conditions: 3 days, estimated by eye, means of four to six experiments
In short: as §2

βD380A [7] = assay: Growth on succinate plates; assay type: cell-based, E. coli; conditions: 3 days, estimated by eye, means of four to six experiments
In short: as §2

βD380Q [8] = assay: Growth on succinate plates; assay type: cell-based, E. coli; conditions: 3 days, estimated by eye, means of four to six experiments
In short: as §2

βD380R [9] = assay: Growth on succinate plates; assay type: cell-based, E. coli; conditions: 3 days, estimated by eye, means of four to six experiments
In short: as §2

βD386A [10] = assay: Growth on succinate plates; assay type: cell-based, E. coli; conditions: 3 days, estimated by eye, means of four to six experiments
In short: as §2

βD386Q [11] = assay: Growth on succinate plates; assay type: cell-based, E. coli; conditions: 3 days, estimated by eye, means of four to six experiments
In short: as §2

βD386R [12] = assay: Growth on succinate plates; assay type: cell-based, E. coli; conditions: 3 days, estimated by eye, means of four to six experiments
In short: as §2

βD380A/βD386A [13] = assay: Growth on succinate plates; assay type: cell-based, E. coli; conditions: 3 days, estimated by eye, means of four to six experiments
In short: as §2

βD380Q/βD386Q [14] = assay: Growth on succinate plates; assay type: cell-based, E. coli; conditions: 3 days, estimated by eye, means of four to six experiments
In short: as §2

βD380R/βD386R [15] = assay: Growth on succinate plates; assay type: cell-based, E. coli; conditions: 3 days, estimated by eye, means of four to six experiments
In short: as §2

Wild-type (pBWU13.4/DK8) [16] = assay: Growth yield in limiting glucose; assay type: cell-based, E. coli; conditions: 3–5 mM glucose, wild type in absence of peptides = 100%, means of four to six experiments
In short: (§3)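 Measures oxidative plus substrate-level phosphorylation as growth on limiting glucose (3–5 mM). The host is E. coli DK8 carrying plasmid pBWU13.4, which encodes all ATP synthase genes, or site-directed βD380/βD386 mutants built on a βY331W background; mutations were confirmed by sequencing. Cultures were grown with or without each of two C-amidated test peptides (>95% HPLC purity, dissolved in deionized water). pUC118/DK8 served as the null strain.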

Null (pUC118/DK8) = assay: Growth yield in limiting glucose; assay type: cell-based, E. coli; conditions: 3–5 mM glucose, wild type in absence of peptides = 100%, means of four to six experiments
βY331W [17] = assay: Growth yield in limiting glucose; assay type: cell-based, E. coli; conditions: 3–5 mM glucose, wild type in absence of peptides = 100%, means of four to six experiments
In short: as §3

βD380A [18] = assay: Growth yield in limiting glucose; assay type: cell-based, E. coli; conditions: 3–5 mM glucose, wild type in absence of peptides = 100%, means of four to six experiments
In short: as §3

βD380Q [19] = assay: Growth yield in limiting glucose; assay type: cell-based, E. coli; conditions: 3–5 mM glucose, wild type in absence of peptides = 100%, means of four to six experiments
In short: as §3

βD380R [20] = assay: Growth yield in limiting glucose; assay type: cell-based, E. coli; conditions: 3–5 mM glucose, wild type in absence of peptides = 100%, means of four to six experiments
In short: as §3

βD386A [21] = assay: Growth yield in limiting glucose; assay type: cell-based, E. coli; conditions: 3–5 mM glucose, wild type in absence of peptides = 100%, means of four to six experiments
In short: as §3

βD386Q [22] = assay: Growth yield in limiting glucose; assay type: cell-based, E. coli; conditions: 3–5 mM glucose, wild type in absence of peptides = 100%, means of four to six experiments
In short: as §3

βD386R [23] = assay: Growth yield in limiting glucose; assay type: cell-based, E. coli; conditions: 3–5 mM glucose, wild type in absence of peptides = 100%, means of four to six experiments
In short: as §3

βD380A/βD386A [24] = assay: Growth yield in limiting glucose; assay type: cell-based, E. coli; conditions: 3–5 mM glucose, wild type in absence of peptides = 100%, means of four to six experiments
In short: as §3

βD380Q/βD386Q [25] = assay: Growth yield in limiting glucose; assay type: cell-based, E. coli; conditions: 3–5 mM glucose, wild type in absence of peptides = 100%, means of four to six experiments
In short: as §3

βD380R/βD386R [26] = assay: Growth yield in limiting glucose; assay type: cell-based, E. coli; conditions: 3–5 mM glucose, wild type in absence of peptides = 100%, means of four to six experiments
In short: as §3

wild type E. coli cells = assay: Growth in presence of peptides, wild-type; assay type: cell-based; conditions: succinate plates and limiting glucose
In short: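 Wild-type DK8/pBWU13.4 was grown with test peptide on succinate plates, scored by eye after 3 days, and in limiting glucose (3–5 mM). Glucose growth yield is expressed relative to wild type without peptide, set as 100%. Values are means of four to six experiments.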

mutant E. coli cells = assay: Growth in presence of peptides, mutants; assay type: cell-based; conditions: succinate plates and limiting glucose

In the case of `O=[N+]([O-])c1ccc(Cl)c2nonc12` [NBD-Cl], the “maximal inhibition of mutant or wild-type ATP synthase (in words)” value (“maximal inhibition” below) (ATP synthase) is listed as “partially or incompletely inhibited”.
For melittin, the “ATPase inhibitory activity (in words)” value (ATP synthase) is listed as “strongly inhibited”.
In the case of `[Cl][Al]([Cl])[Cl]` [AlCl3], the “maximal inhibition” value (ATP synthase) is given as “partially or incompletely inhibited”.
In the case of `[Cl][Sc]([Cl])[Cl]` [ScCl3], the “maximal inhibition” value (ATP synthase) is listed as “partially or incompletely inhibited”.
For `[N-]=[N+]=[N-].[Na+]` [NaN3], the “maximal inhibition” value (ATP synthase) is listed as “partially or incompletely inhibited”.
In the case of melittin-amide, the “residual ATPase activity” value [1] is reported as 80%, the “prevention of inhibition (residual activity)” value [2] is reported as 80% and the “refractoriness of mutants to peptide induced inhibition (in words)” value ([3]; all of the mutations used in this study (single and double)) is reported as “refractory”. For the same molecule, the “inhibition of ATPase, single mutants (in words)” value [3] was “decreased inhibition”, the “inhibition of ATPase, single mutants (in words)” value ([3]; listed as c-terminal amide bound melittin) was “only partial inhibition” and the “inhibition of ATPase, double mutants (in words)” value [4] was “very little or no inhibition”. The “Growth on succinate plates” value (Wild-type (pBWU13.4/DK8) [5]) was “±/±”, the “Growth on succinate plates” value (βY331W [6]) was “±/±” and the “Growth on succinate plates” value (βD380A [7]) was “+++/+++”. The “Growth on succinate plates” value (βD380Q [8]) was “+++/+++”, the “Growth on succinate plates” value (βD380R [9]) was “+++/+++” and the “Growth on succinate plates” value (βD386A [10]) was “+++/+++”. The “Growth on succinate plates” value (βD386Q [11]) was “+++/+++”, the “Growth on succinate plates” value (βD386R [12]) was “+++/+++” and the “Growth on succinate plates” value (βD380A/βD386A [13]) was “+++/+++”. The “Growth on succinate plates” value (βD380Q/βD386Q [14]) was “+++/+++”, the “Growth on succinate plates” value (βD380R/βD386R [15]) was “++/++” and the “Growth yield in limiting glucose” value (Wild-type (pBWU13.4/DK8) [16]) was 20%. The “Growth yield in limiting glucose” value (Null (pUC118/DK8)) was 43%, the “Growth yield in limiting glucose” value (βY331W [17]) was 22% and the “Growth yield in limiting glucose” value (βD380A [18]) was 89%. The “Growth yield in limiting glucose” value (βD380Q [19]) was 90%, the “Growth yield in limiting glucose” value (βD380R [20]) was 82% and the “Growth yield in limiting glucose” value (βD386A [21]) was 79%. For the same molecule, the “Growth yield in limiting glucose” value (βD386Q [22]) was 74%, the “Growth yield in limiting glucose” value (βD386R [23]) was 70% and the “Growth yield in limiting glucose” value (βD380A/βD386A [24]) was 75%. For the same molecule, the “Growth yield in limiting glucose” value (βD380Q/βD386Q [25]) was 72%, the “Growth yield in limiting glucose” value (βD380R/βD386R [26]) was 66% and the “growth of wild-type cells in presence of peptide (in words)” value (wild type E. coli cells) was “abrogated growth”. For the same molecule, the “growth of mutant cells in presence of peptide (in words)” value (mutant E. coli cells) was “not much affected”.
